By Ki is commonly meant a measure of affinity in units of concentration, obtained from inhibition or displacement. By Emax is commonly meant the maximal effect, on the per cent scale that the assay sets. Broadly, the EC50 is the concentration needed to bring the measured effect to its halfway point.

The species named for assay [1] is Homo sapiens. Kind of assay: Selectivity for human recombinant kappa opioid receptor over human recombinant delta opioid receptor.
Assay [2] deals with Delta-type opioid receptor (Homo sapiens, UniProt P41143). Kind of assay: Displacement of [125I]IOXY from human recombinant delta opioid receptor expressed in CHO cells. Type of assay: cell-based. For orientation: In a radioligand displacement assay an active substance lowers the binding of a labelled ligand.
The target in assay [3] is T1, Kappa-type opioid receptor (Homo sapiens, UniProt P41145). As to the kind of experiment: Displacement of [125I]IOXY from human recombinant kappa opioid receptor expressed in CHO cells. Type of assay: cell-based.
Assay [4] concerns the target T2, Mu-type opioid receptor (Homo sapiens, UniProt P35372). As to the kind of experiment: Displacement of [125I]IOXY from human recombinant mu opioid receptor expressed in CHO cells. It is filed as cell-based.
The species entered for assay [5] is Homo sapiens. Kind of assay: Selectivity for human recombinant kappa opioid receptor over human recombinant mu opioid receptor.
Assay [6] concerns the target T1, Kappa-type opioid receptor. Kind of assay: Agonist activity at human recombinant kappa opioid receptor expressed in CHO cells by [35S]GTPgammaS binding assay relative to (-)-U50,488. It is filed as functional, cell-based. In general terms: Binding of GTPγS marks nucleotide exchange on a G protein.
In assay [7] the target is T1, Kappa-type opioid receptor. Kind of assay: Agonist activity at human recombinant kappa opioid receptor expressed in CHO cells by [35S]GTP-gamma-S binding assay. It is filed as functional, cell-based.
Assay [8] concerns the target T2, Mu-type opioid receptor. As to the kind of experiment: Agonist activity at human recombinant mu opioid receptor expressed in CHO cells by [35S]GTP-gamma-S binding assay relative to DAMGO. It is filed as functional, cell-based.
Assay [9] addresses T2, Mu-type opioid receptor. As to the kind of experiment: Agonist activity at human recombinant mu opioid receptor expressed in CHO cells by [35S]GTP-gamma-S binding assay. Type of assay: functional, cell-based.
The target in assay [10] is T2, Mu-type opioid receptor. As to the kind of experiment: Agonist activity at human mu opioid receptor expressed in CHO cells assessed as increase in ERK phosphorylation after 10 mins. Type of assay: functional, cell-based. The gist of the method: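 CHO cells stably expressing human MOR1 (~800 fmol/mg membrane protein), serum-starved 30 min at 37°C, then treated 10 min, with naloxone present where indicated. Lysates were run on SDS-PAGE and immunoblotted for total ERK1/2, then stripped and reprobed for phospho-ERK (Tyr204), with HRP chemiluminescence detection. Densitometry; at least three experiments in triplicate.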

The target in assay [11] is T2, Mu-type opioid receptor. Kind of assay: Agonist activity at mu opioid receptor expressed in HEK293 cells assessed as induction of beta-arrestin-2-GFP plasma membrane translocation at 10 uM after 10 mins. It is filed as functional, cell-based. The gist of the method: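 HEK-293 cells stably expressing MOR (~1000 fmol/mg membrane protein), or transiently expressing MOR1, were transiently transfected with βarr2-GFP (2 μg), with or without GRK2 (1.5 μg). After 24–36 h at 37°C and 30 min serum starvation, basal images were taken. Drug was then applied at 10 μM for 10 min, with confocal imaging each minute; cells shown at 5 min. At least 3 independent experiments.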

SMILES strings stand for the structures. The source made the active and inactive calls. The calls are words filed in the database; no cut-off is given here.

Chain of Delta-type opioid receptor (P41143 whole entry): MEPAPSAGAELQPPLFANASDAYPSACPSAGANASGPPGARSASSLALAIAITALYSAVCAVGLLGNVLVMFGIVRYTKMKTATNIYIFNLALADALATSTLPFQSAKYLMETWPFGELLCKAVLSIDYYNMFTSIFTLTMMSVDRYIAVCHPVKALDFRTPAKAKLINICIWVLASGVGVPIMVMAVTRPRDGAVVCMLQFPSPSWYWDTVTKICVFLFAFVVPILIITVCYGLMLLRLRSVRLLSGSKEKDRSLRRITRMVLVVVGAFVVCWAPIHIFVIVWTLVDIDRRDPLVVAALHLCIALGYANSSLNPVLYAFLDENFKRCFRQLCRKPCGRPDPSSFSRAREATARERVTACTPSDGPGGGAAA
T2 sequence (P35372 whole entry): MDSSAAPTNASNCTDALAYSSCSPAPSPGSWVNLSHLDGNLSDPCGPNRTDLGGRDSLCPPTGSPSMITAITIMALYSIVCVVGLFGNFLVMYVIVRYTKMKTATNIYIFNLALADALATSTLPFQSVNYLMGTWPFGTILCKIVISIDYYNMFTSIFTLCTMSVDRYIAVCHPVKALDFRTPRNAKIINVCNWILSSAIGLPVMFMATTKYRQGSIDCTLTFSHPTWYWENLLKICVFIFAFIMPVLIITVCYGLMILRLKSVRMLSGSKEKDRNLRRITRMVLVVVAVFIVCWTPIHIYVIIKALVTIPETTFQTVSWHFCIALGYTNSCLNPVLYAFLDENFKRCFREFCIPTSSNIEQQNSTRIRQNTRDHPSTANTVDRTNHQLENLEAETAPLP
T1 sequence (P41145 whole entry): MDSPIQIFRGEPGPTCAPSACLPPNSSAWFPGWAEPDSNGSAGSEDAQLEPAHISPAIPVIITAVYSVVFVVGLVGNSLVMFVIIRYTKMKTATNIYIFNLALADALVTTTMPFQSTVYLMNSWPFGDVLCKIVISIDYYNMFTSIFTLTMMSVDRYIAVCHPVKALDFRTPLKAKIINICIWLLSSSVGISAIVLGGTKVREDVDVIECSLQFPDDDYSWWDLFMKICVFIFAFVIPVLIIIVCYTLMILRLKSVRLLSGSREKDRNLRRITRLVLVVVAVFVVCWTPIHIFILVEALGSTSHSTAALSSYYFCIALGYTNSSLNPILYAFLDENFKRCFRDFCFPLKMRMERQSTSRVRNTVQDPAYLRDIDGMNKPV

On to `COC(=O)[C@@H]1C[C@H](OC(=O)c2cccc3ccccc23)C(=O)[C@H]2[C@@]1(C)CC[C@H]1C(=O)O[C@H](c3ccoc3)C[C@]21C`, for which the Ratio Ki in assay [1] and in assay [5] was > 24 throughout. For the same molecule, the inhibition constant Ki in assay [2] was > 10000 nM; in assay [3] it was 410 nM; in assay [4], > 10000 nM.

As to `COC(=O)[C@@H]1C[C@H](NC(C)=O)C(=O)[C@H]2[C@@]1(C)CC[C@H]1C(=O)O[C@H](c3ccoc3)C[C@]21C`, the Emax in assay [6] was determined as 108%. Besides, the EC50 in assay [7] was 120 nM. Moreover, the Ratio Ki in [1] is > 330; in [5] it was 13. Moreover, the results for the Ki in assay [2], in [3] and in assay [4] were > 10000 nM, 30 nM and 4180 nM, respectively.

Regarding `COC(=O)[C@@H]1C[C@H](OC(=O)c2cccs2)C(=O)[C@H]2[C@@]1(C)CC[C@H]1C(=O)O[C@H](c3ccoc3)C[C@]21C`, the Emax in assay [8] was found to be 95%. Moreover, the EC50 in assay [9] turned out to be 1150 nM. In addition, the Ratio Ki worked out at 5 in assay [1] and 0.04 in assay [5].

Regarding `COC(=O)[C@@H]1C[C@H](OC(=O)c2ccc([N+](=O)[O-])cc2)C(=O)[C@H]2[C@@]1(C)CC[C@H]1C(=O)O[C@H](c3ccoc3)C[C@]21C`, in assay [8], the Emax is 46%. Further, the half-maximal effective concentration (EC50) in assay [9] is 1370 nM. In addition, the Ratio Ki in assay [1] is 0.45; in assay [5], 13. In addition, the Ki in assay [2] is > 10000 nM; in assay [3], 570 nM; in [4] it was 260 nM. The Activity entry in assay [10] is “Dose-dependent effect”.

As for `COC(=O)[C@@H]1C[C@H](NS(C)(=O)=O)C(=O)[C@H]2[C@@]1(C)CC[C@H]1C(=O)O[C@H](c3ccoc3)C[C@]21C`, the Ratio Ki in assay [1] and in assay [5] was > 38 in each case. Further, the inhibition constant (Ki) in assay [2] is > 10000 nM; in assay [3], 260 nM; in assay [4] it was > 10000 nM.

On to `COC(=O)[C@@H]1C[C@H](OC(=O)c2ccccc2[N+](=O)[O-])C(=O)[C@H]2[C@@]1(C)CC[C@H]1C(=O)O[C@H](c3ccoc3)C[C@]21C`, for which the figures for the Ratio Ki in assay [1] and in [5] were > 11 and 8, respectively. Further, the inhibitory constant (Ki) was > 10000 nM in assay [2], 900 nM in [3] and 7550 nM in assay [4].

For the molecule `COC(=O)[C@@H]1C[C@H](OC(=O)c2ccsc2)C(=O)[C@H]2[C@@]1(C)CC[C@H]1C(=O)O[C@H](c3ccoc3)C[C@]21C`, the Emax in assay [6] came to 95%; in assay [8], 108%. The EC50 in assay [9] came out at 690 nM; in [7] it was 840 nM. The Ratio Ki in [1] was 9; in assay [5], 0.16. Besides, the Ki in assay [2] was 690 nM; in assay [3] it was 80 nM; in assay [4], 10 nM.

In the case of `COC(=O)[C@@H]1C[C@H](SC(=O)c2ccccc2)C(=O)[C@H]2[C@@]1(C)CC[C@H]1C(=O)O[C@H](c3ccoc3)C[C@]21C`, the Ratio Ki in assay [1] stood at 1.4; in [5], 0.21. Moreover, the figures for the Ki in assay [2], in assay [3] and in assay [4] were 1930 nM, 1410 nM and 290 nM, respectively.

As to `COC(=O)[C@@H]1C[C@H](O)C(=O)[C@H]2[C@@]1(C)CC[C@H]1C(=O)O[C@H](c3ccoc3)C[C@]21C` [SALVINORIN B], the Ki in assay [2] and in [4] was > 10000 nM in each case.

For `COC(=O)[C@@H]1C[C@H](NS(=O)(=O)c2ccccc2)C(=O)[C@H]2[C@@]1(C)CC[C@H]1C(=O)O[C@H](c3ccoc3)C[C@]21C`, the Ratio Ki in [1] and in [5] was > 7 in each case. In addition, the results for the inhibition constant (Ki) in [2], in assay [3] and in assay [4] were > 10000 nM, 1400 nM and > 10000 nM, respectively.

Regarding `COC(=O)[C@@H]1C[C@H](OC(=O)c2ccccc2OC)C(=O)[C@H]2[C@@]1(C)CC[C@H]1C(=O)O[C@H](c3ccoc3)C[C@]21C`, the Ratio Ki in [1] was > 43; in assay [5], 7. Moreover, the inhibition constant Ki is > 10000 nM in [2], 230 nM in assay [3] and 1640 nM in assay [4].

For `COC(=O)[C@@H]1C[C@H](OC(=O)C2CCCCC2)C(=O)[C@H]2[C@@]1(C)CC[C@H]1C(=O)O[C@H](c3ccoc3)C[C@]21C`, the Ratio Ki is > 5 in [1] and 0.5 in [5]. The inhibitory constant (Ki) in assay [2] is > 10000 nM; in assay [3], 2010 nM; in [4] it was 1030 nM.

Take `COC(=O)[C@@H]1C[C@H](OC(=O)c2ccccc2)C(=O)[C@H]2[C@@]1(C)CC[C@H]1C(=O)O[C@H](c3ccoc3)C[C@]21C`: the Ratio Ki was 12 in assay [1] and 0.13 in [5].

Consider `COC(=O)[C@@H]1C[C@H](OC(=O)c2ccc(OC)cc2)C(=O)[C@H]2[C@@]1(C)CC[C@H]1C(=O)O[C@H](c3ccoc3)C[C@]21C`, for which the maximal response (Emax) was 106% in [6] and 94% in [8]. Moreover, the figures for the concentration giving a half-maximal response (EC50) in [9] and in assay [7] were 830 nM and 2610 nM, respectively. Besides, the results for the Ratio Ki in [1] and in assay [5] were 3 and 0.12, respectively. The Ki in assay [2] was found to be 1860 nM; in assay [3], 540 nM; in assay [4], 70 nM. Also, the Activity entry in assay [10] was “Dose-dependent effect”.

With `COC(=O)[C@@H]1C[C@H](OC(=O)c2ccc3ccccc3c2)C(=O)[C@H]2[C@@]1(C)CC[C@H]1C(=O)O[C@H](c3ccoc3)C[C@]21C`, the Ratio Ki in [1] is > 2; in assay [5] it was 0.03. Further, the inhibition constant (Ki) in [2] is > 10000 nM; in assay [3] it was 5490 nM; in assay [4], 180 nM.

In the case of `COC(=O)[C@@H]1C[C@H](OC(=O)c2cccc(OC)c2)C(=O)[C@H]2[C@@]1(C)CC[C@H]1C(=O)O[C@H](c3ccoc3)C[C@]21C`, the Emax in assay [6] came to 97%; in [8] it was 72%. Further, the concentration giving a half-maximal response (EC50) in assay [9] came to 1670 nM; in assay [7] it was 3590 nM. In addition, the Ratio Ki in assay [1] amounted to 2; in assay [5] it was 0.05. The Ki in assay [2] came to 1140 nM; in assay [3], 550 nM; in assay [4], 30 nM.

Turning to `COC(=O)[C@@H]1C[C@H](OC(=O)c2cc3ccccc3o2)C(=O)[C@H]2[C@@]1(C)CC[C@H]1C(=O)O[C@H](c3ccoc3)C[C@]21C`, the figures for the Emax in assay [6] and in assay [8] were 109% and 104%, respectively. Moreover, the EC50 in assay [9] is 1680 nM; in assay [7] it was 1120 nM. In addition, the figures for the Ratio Ki in assay [1] and in [5] were 8 and 0.14, respectively. Besides, the values for the inhibitory constant (Ki) in [2], in [3] and in [4] were 580 nM, 70 nM and 10 nM, respectively.

Consider `COC(=O)[C@@H]1C[C@H](NC(=O)c2ccccc2)C(=O)[C@H]2[C@@]1(C)CC[C@H]1C(=O)O[C@H](c3ccoc3)C[C@]21C`, for which the Emax in assay [8] turned out to be 134%. For the same molecule, the half-maximal effective concentration (EC50) in assay [9] is 360 nM. The Ratio Ki in assay [1] came to 0.11; in [5], 0.0004. Moreover, the Ki in assay [2] turned out to be 810 nM; in assay [3] it was 7430 nM; in [4], 3.1 nM. Also, the Activity entry in assay [10] was “Dose-dependent effect”. Also, the result in [11] was Active.

Turning to `COC(=O)[C@@H]1C[C@H](OC(=O)c2ccccc2Br)C(=O)[C@H]2[C@@]1(C)CC[C@H]1C(=O)O[C@H](c3ccoc3)C[C@]21C`, the Ratio Ki is > 100 in assay [1] and 1.2 in [5].

Consider `COC(=O)[C@@H]1C[C@H](OC(=O)c2cccc([N+](=O)[O-])c2)C(=O)[C@H]2[C@@]1(C)CC[C@H]1C(=O)O[C@H](c3ccoc3)C[C@]21C`, for which the Ratio Ki in assay [1] and in [5] was > 12 in each case. Also, the values for the Ki in assay [2], in [3] and in assay [4] were > 10000 nM, 800 nM and > 10000 nM, respectively.

Take `COC(=O)[C@@H]1C[C@H](OC(=O)c2cccc(Br)c2)C(=O)[C@H]2[C@@]1(C)CC[C@H]1C(=O)O[C@H](c3ccoc3)C[C@]21C`: the Ratio Ki in assay [1] was > 100; in assay [5], 1.6.

For the molecule `COC(=O)[C@@H]1C[C@H](OC(=O)c2ccc(Br)cc2)C(=O)[C@H]2[C@@]1(C)CC[C@H]1C(=O)O[C@H](c3ccoc3)C[C@]21C`, the maximum response (Emax) in assay [8] was 108%. The 50% effective concentration (EC50) in assay [9] came out at 4890 nM. The Ratio Ki in [1] was determined as 2; in assay [5] it was 0.01. In addition, the Activity entry in assay [10] was “Dose-dependent effect”.
